ChEMBL document CHEMBL3244177, “Synthesis and prostaglandin-like activity of 2-(trans-3-hydroxy-1-octenyl)-3-indoleheptanoic acid” (J Med Chem, 1978)
Active and inactive are the calls of the source. The calls are words filed in the database; no cut-off is given here.

Assays:
Assay type in all cases: tissue-based
Rattus norvegicus [1] = species on record: Rattus norvegicus; assay: Induction of Prostaglandin receptor-induced adenylate cyclase activation in rat liver homogenate assessed as increase in cAMP level at equimolar dose of 2.8 x 10^-5 mol/L PGE1 after 10 mins relative to control
How it was run: (§1)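 Rat liver homogenate adenylate cyclase, 10 min at 37 °C in Tris-HCl 0.1 mol/L pH 8.0 with ATP 4 × 10^-3, MgSO4 15 × 10^-3, GTP 5 × 10^-4, EGTA 1 × 10^-4 and theophylline 5 × 10^-3 mol/L. Stopped by 2 min boiling, then frozen, thawed and centrifuged. cAMP in the supernatant measured by the Brown method, saline blanks, four replicates.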

Cavia porcellus [2] = species on record: Cavia porcellus; assay: Effect on Prostaglandin receptor-induced contraction in guinea pig ileum assessed as intrinsic activity at 2.0 ug by kymography relative to PGE1
How it was run: (§2)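 Guinea-pig terminal ileum in a 3-mL oxygenated Tyrode bath at 30 °C with cyproheptadine 3 × 10^-9 mol/L. Dosed at 5-min intervals, 30 s contact, isotonic lever on a smoked drum. Final concentrations were 3.6–17.9 × 10^-7 mol/L for the compound and 0.94–18.8 × 10^-9 mol/L for PGE1 standards. Activity bracketed between two PGE1 doses, mean of five observations.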

Cavia porcellus [3] = species on record: Cavia porcellus; assay: Effect on Prostaglandin receptor-induced contraction in guinea pig ileum assessed as intrinsic activity at 0.4 ug by kymography relative to PGE1; how it was run: as §2
Rattus norvegicus [4] = species on record: Rattus norvegicus; assay: Inhibition of Prostaglandin receptor-induced adenylate cyclase activation in rat liver homogenate assessed as cAMP level at 6.7 to 13.4 x 10^-3 M after 10 mins relative to control
Rattus norvegicus [5] = species on record: Rattus norvegicus; assay: Effect on Prostaglandin receptor-induced contraction in rat stomach fundus strip assessed as intrinsic activity at 1.6 ug by kymography relative to PGE1
How it was run: (§3)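 Rat fundus strips in Krebs, dosed once tone was constant. Final bath concentrations were 2.70–13.5 × 10^-7 mol/L for the compound and 0.70–14.0 × 10^-9 mol/L for PGE1 standards, from ethanol stocks. Auxotonic kymograph recording, 10-min cycle, 90 s contact. PGE1-like activity was bracketed between two PGE1 standard doses, mean of five observations per concentration.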

Rattus norvegicus [6] = species on record: Rattus norvegicus; assay: Effect on Prostaglandin receptor-induced contraction in rat stomach fundus strip assessed as intrinsic activity at 2.0 ug by kymography relative to PGE1; how it was run: as §3
Cavia porcellus [7] = species on record: Cavia porcellus; assay: Effect on Prostaglandin receptor-induced contraction in guinea pig ileum assessed as intrinsic activity at 1.6 ug by kymography relative to PGE1; how it was run: as §2
Rattus norvegicus [8] = species on record: Rattus norvegicus; assay: Effect on Prostaglandin receptor-induced contraction in rat stomach fundus strip assessed as intrinsic activity at 0.8 ug by kymography relative to PGE1; how it was run: as §3
Rattus norvegicus [9] = species on record: Rattus norvegicus; assay: Induction of Prostaglandin receptor-induced adenylate cyclase activation in rat liver homogenate assessed as increase in cAMP level at 6.7 to 13.4 x 10^-3 M after 10 mins relative to control; how it was run: as §1
[10] = Competitive inhibition of Prostaglandin receptor in rat stomach fundus strip assessed as inhibition of PGE1-induced contraction by kymography
How it was run: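 Rat stomach fundus strip contractions to PGE1 11.3 × 10^-9 mol/L compared with and without analogue at 2.15–21.5 × 10^-6 mol/L. Stock in ethanol, diluted in Krebs. Kymograph with auxotonic lever, load 1 g baseline and 3 g maximal, 10-min dose cycle, 90 s contact. Approximate IC50 taken from the inhibition concentration-response curve in four preparations.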

Rattus norvegicus [11] = species on record: Rattus norvegicus; assay: Effect on Prostaglandin receptor-induced contraction in rat stomach fundus strip assessed as intrinsic activity at 0.4 ug by kymography relative to PGE1; how it was run: as §3
Cavia porcellus [12] = species on record: Cavia porcellus; assay: Effect on Prostaglandin receptor-induced contraction in guinea pig ileum assessed as intrinsic activity at 0.8 ug by kymography relative to PGE1; how it was run: as §2

Activity (Rattus norvegicus [1]): inactive | inhibition (Rattus norvegicus [4]): 40% | Intrinsic activity (Rattus norvegicus [5]): 0.00056 | Intrinsic activity (Rattus norvegicus [6]): 0.00055 | Intrinsic activity (Rattus norvegicus [8]): 0.00075 | Activity (Rattus norvegicus [9]): Active | IC50 [10]: 11.8 µM | Intrinsic activity (Rattus norvegicus [11]): 0.00075
Structure (SMILES): CCCCCC(O)/C=C/c1[nH]c2ccccc2c1CCCCCCC(=O)O (configuration not stated)
Intrinsic activity (Cavia porcellus [2]): 0.0057 | Intrinsic activity (Cavia porcellus [3]): 0.004 | Intrinsic activity (Cavia porcellus [7]): 0.0014 | Intrinsic activity (Cavia porcellus [12]): 0.0029
